XiGFP reactiv – activators of inactive X chromosome reactivation, primary screen, imaging, XiGFP fibroblasts, GFP high-content imaging, set 2; XiGFP mouse fibroblasts, % GFP-positive cells imaging, 3 d; cells co-treated with 5-aza-dC sensitizer; scaled so ellipticine positive control = 100%; activation, % at 7.58 µM; 0.055% of 360,000 active; AID 743238, 2013;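 active = mean normalized replicate activation at least 10% and every replicate at or above 10%; inconclusive = only one of the two criteria met; inactive = mean below 10% and not all replicates reach 10%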
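System: 68-5-11 XiGFP fibroblast line; Timing: 3 days compound exposure; Compound dosing: one concentration, pinned; Benchmarks: positive control ellipticine, 6 µM final; Buffer or medium: DMEM containing 5-aza-dC.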
SIRT5 block – SIRT5 desuccinylase inhibitors, primary screen, biochemical, fluorescence imaging, single point, set 5; 1.1% of 330,000 active; inhibition, % at 15 µM; AID 652115, 2013; Purified SirT5, succinyl-peptide AMC, trypsin-coupled fluorescence; in the data active = inhibition above about 15%; inconclusive = no clear call, values can overlap the other calls
Target sequence (Q9NXA8 whole entry, looked up): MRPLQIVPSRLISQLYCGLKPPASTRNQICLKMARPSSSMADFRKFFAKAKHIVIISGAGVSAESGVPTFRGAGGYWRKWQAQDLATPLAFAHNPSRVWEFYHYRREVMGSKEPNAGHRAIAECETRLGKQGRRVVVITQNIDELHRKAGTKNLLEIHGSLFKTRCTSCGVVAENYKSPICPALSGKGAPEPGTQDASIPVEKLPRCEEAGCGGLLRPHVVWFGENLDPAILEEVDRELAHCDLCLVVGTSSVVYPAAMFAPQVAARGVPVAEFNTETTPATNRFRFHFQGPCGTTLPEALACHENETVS
DENV2 CPE – inhibitors of DENV2 cytopathic effect, primary screen, cell-based, plate reader, single concentration; DENV2-infected cells, cytopathic effect rescue; CPE inhibition, % at 9.99 µM; 1.7% of 350,000 active; in the data active = CPE inhibition above about 20%, passing the limit was not always enough; inconclusive = no clear call, values can overlap the other calls; tested in BHK-21 cells
ARNT TACC3 PPI – disruptors of ARNT/TACC3 protein interaction, primary screen, biochemical, AlphaScreen, single concentration; Transforming acidic coiled-coil-containing protein 3 (Homo sapiens), Q9Y6A5; inhibition, % at 9.99 µM; AlphaScreen His-ARNT PAS-B/GST-TACC3 binding, luminescence; TACC3 fragment carries E629A point mutation; 0.66% of 390,000 active;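 active = mean inhibition of replicates at least 50% and at least half of replicates each reaching 50%; inconclusive = half or more replicates reach 50% but mean below 50%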
FN deposit inh – inhibitors of fibronectin matrix deposition, primary screen, AH1F cells, Alexa488-fibronectin fluorescence, plate reader. 0.086% of 350,000 active. inhibition, % at 12.6 µM. AH1F fibroblasts, overnight;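 active = mean inhibition across replicates of 30% or more, regardless of how many single replicates reach that level; inconclusive = mean under 30% yet at least half of replicates reach 30%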
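Assay system: AH1F fibroblasts / Quantity: 10000 cells per well / Medium: DMEM plus 2% serum, read in PBS / Reagent: labelled fibronectin 24 nM / Dosing: single dose, pinned / Times: 1 h cell attachment, overnight exposure to compound and label / Signal: fluorescence, ex 485 nm, em 525 nm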
FGF22 binding – binders of human FGF22 protein, primary screen, FGF22 synaptogenesis inhibitor project, biophysical, thermal shift, single point | Fibroblast growth factor 22 (Homo sapiens), Q9HCT0 | recombinant FGF22 thermal shift, SYPRO orange fluorescence; percent of sucrose octasulfate shift, DMSO zero | activity (Tm shift, normalised), % at 9.99 µM | 1.5% of 340,000 active | AID 651658, 2012;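 active = mean Tm shift, scaled 0 neutral to 100 positive control, at about 1.3% or above, every replicate too, limit read from the data; inconclusive = no clear call, values can overlap the other calls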
Target sequence (Q9HCT0 whole entry, looked up): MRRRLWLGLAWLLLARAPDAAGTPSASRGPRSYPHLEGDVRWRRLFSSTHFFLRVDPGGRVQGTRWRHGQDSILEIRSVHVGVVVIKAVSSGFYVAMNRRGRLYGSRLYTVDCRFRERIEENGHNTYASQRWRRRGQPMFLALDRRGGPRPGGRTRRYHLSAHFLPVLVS
Numbers stand for hits; n = inactive; u = inconclusive; x = no result shown. In the library only some 3.8% were active in any assay of this set; here they are far more common.

SMILES | XiGFP reactiv | SIRT5 block | DENV2 CPE | ARNT TACC3 PPI | FN deposit inh | FGF22 binding
N#Cc1c(-c2ccccc2)nc(SCC(=O)Nc2ccccc2F)[nH]c1=O | n | n | n | n | n | 1.9
Cn1c(=O)n(Cc2ccccc2F)c(=O)c2c1nc1n2CCN1Cc1ccco1 | n | n | n | n | n | 43
COc1ccc(C(C)=NNc2ccc([N+](=O)[O-])cc2S(=O)(=O)Nc2ccccc2C(=O)O)c(OC)c1 | n | 15 | n | n | n | x
C[C@@H]1CN([C@H](C)CO)C(=O)c2c(c3ccccc3n2C)-c2ccccc2CO[C@H]1CN(C)Cc1cccnc1 | n | x | x | x | n | x
Cc1noc(C)c1S(=O)(=O)N(C)C[C@H]1Oc2ccc(NC(=O)Nc3ccc4c(c3)OCO4)cc2CC(=O)N([C@H](C)CO)C[C@H]1C | n | n | n | x | x | n
O=S(=O)(N[C@@H]1CC[C@H](CCn2cc(-c3cccc(F)c3)nn2)O[C@@H]1CO)c1ccc(Cl)cc1 | n | n | n | n | x | n
CN(C)CC(=O)N1[C@H](CO)[C@H](c2ccc(C#CC3CCCCC3)cc2)[C@@H]1C#N | n | n | u | x | n | x
Cc1cccnc1NS(=O)(=O)c1cccc([N+](=O)[O-])c1 | n | n | x | n | n | n
O=S(=O)(Nc1ncnc2scc(-c3ccc(F)cc3)c12)c1cc(F)ccc1F | n | n | n | n | n | 2.8
N#C/C(=C/c1ccccc1)C(=O)NCc1ccccc1 | n | n | n | n | n | 44
O=C(Nc1ccccc1)N[C@H]1CC[C@H](CCNS(=O)(=O)c2ccccc2F)O[C@@H]1CO | n | n | n | n | x | n
CSc1ccccc1C(=O)NCC(c1ccco1)N1CCCCC1 (centres undefined) | n | n | n | n | n | n
O=C(C[C@H]1C[C@@H]2c3cc(NC(=O)c4ccc5c(c4)OCO5)ccc3O[C@@H]2[C@@H](CO)O1)NCc1ccc(Cl)cc1 | n | n | n | n | n | n
O=[N+]([O-])c1ccc(-c2nnc(-c3ccccc3)c(NCCCO)n2)cc1 | n | x | x | n | n | x
Cc1nnc(NC(=O)c2ccc(S(=O)(=O)N3CCCCC3C)cc2)o1 (centres undefined) | n | n | n | 51.2 | x | n
CCN(CC(=O)Nc1c(F)cccc1F)C(=O)c1cccc(S(=O)(=O)NCc2ccccc2)c1 | n | n | 80 | x | n | n
CCCC#Cc1cnc2c(c1)C(=O)N([C@@H](C)CO)C[C@@H](C)[C@@H](CN(C)C(=O)C1CCC1)O2 | n | n | n | n | x | n
COc1cccc(NC(=S)Nc2cc(C(=O)O)ccc2N2CC3CC(C2)c2cccc(=O)n2C3)c1 (centres undefined) | n | n | n | n | n | 3.3
CNC[C@H]1Oc2c(NC(=O)NC(C)C)cccc2C(=O)N(C)C[C@@H]1C | n | x | x | x | n | x
CN1C(=O)c2cc(NC(=O)c3cccc(F)c3)ccc2OC[C@H]2O[C@@H](CC(=O)NCC3CC3)CC[C@H]21 | n | n | 20.6 | x | n | x
COc1ccc(NC(=O)COc2nc3ccccc3nc2N2CCOCC2)c(OC)c1 | n | n | n | n | n | 43
COc1ccccc1C=NN1C(=O)CSC1=S | n | n | n | n | x | n
O=C(c1ccccc1)N1CC[C@@H]2[C@H]1c1cc(-c3ccc(F)cc3)ccc1N[C@@H]2CO | n | x | 29 | n | n | n
C[C@H](CO)N1C[C@H](C)[C@@H](CN(C)C(=O)C2CCC2)Oc2cc(C3=CCCC3)ccc2S1(=O)=O | n | n | 32 | n | x | n
CCNC(=O)C[C@H]1CC[C@H]2[C@@H](COc3ccc(NC(=O)c4cccc(C#N)c4)cc3C(=O)N2C)O1 | n | x | x | x | n | x
SMILES | XiGFP reactiv | SIRT5 block | DENV2 CPE | ARNT TACC3 PPI | FN deposit inh | FGF22 binding
O=C(C[C@@H]1CC[C@@H](NC(=O)Nc2cccc(F)c2)[C@H](CO)O1)NCC1CC1 | n | 22 | n | n | n | n
Cc1ccc(NS(=O)(=O)c2ccc(C(=O)NCC3CCCO3)cc2)cc1 (centres undefined) | n | n | n | n | n | 43.7
CCC(=O)Nc1ccc2c(c1)OC[C@H](C)N(C(=O)c1ccccn1)C[C@@H](C)[C@@H](OC)CN(C)C2=O | n | n | n | n | n | n
CN1C(=O)c2cc(NC(=O)Cc3cccs3)ccc2OC[C@H]2O[C@H](CC(=O)NCCc3ccncc3)CC[C@H]21 | n | n | n | n | n | n
CCCCNC(=O)Cc1ccc(Br)cc1 | n | n | n | n | n | 44
Cc1nnc2sc(SCC(=O)N3CCC(C)CC3)nn2c1=O | n | n | n | 63 | x | n
Cc1nonc1NC(=O)CSc1nc2c(C)cccc2cc1C#N | 65 | x | x | n | n | x
C[C@H]1CCCCO[C@H](CN(C)C(=O)Cc2ccccc2)[C@@H](C)CN([C@@H](C)CO)C(=O)c2cc(NS(=O)(=O)c3cn(C)cn3)ccc2O1 | n | n | n | n | x | n
